Most compounds without a hit are left out; they make up all but 1.6% or so of the library.
MsrA inh = inhibitors of bovine MsrA. purified bovine MsrA, absorbance read-out. inhibition, % at 15.5 µM. 0.75% of 360,000 active;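 further: 0% = vehicle wells with enzyme and 100% = reference inhibitor wells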
bovine MsrA act = activates bovine MsrA enzyme | purified bovine MsrA, absorbance read-out | activation, % at 10.6 µM | 0.3% of 360,000 active | AID 602163; in the data active means activation above about 7.5%;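 further: 0% = vehicle and 100% = reference activator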
SKN-1 inh = inhibitors of C. elegans SKN-1; 0.49% of 360,000 active; C. elegans VP596 Pgst-4::GFP/RFP ratio, acrylamide-induced, 24 h; inhibition, % at 21.8 µM; AID 624304;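 active means interference check ratio from 0.5 to 1.5 plus GFP to RFP signal ratio inhibition reaching or exceeding a fixed threshold, cut at about 30% in these data, passing the limit was not always enough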
p-CIP stab down = lowers stability of the mouse p/CIP coactivator protein; Q05BA5; F442A p/CIP-EGFP cells, EGFP fluorescence, 16 h; decrease of EGFP signal, % at 10 µM; 0.01% of 290,000 active; AID 1984;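 active means EGFP signal decrease of at least 30% at 10 µM or well 3 SD below plate mean, unless failing retest; inactive means the rest, including hits failing retest or dose response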
MT1-MMP act inh = MT1-MMP (human) activation inhibition | P50281 | HT1080 RFP-PRO-GFP cells, GFP/RFP ratio fluorescence, overnight; percent of plate control window, DMSO zero | GFP/RFP ratio change, % at 20 µM | 0.061% of 360,000 active | AID 651647;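 active means GFP/RFP ratio change of at least 30% with cell ATP level not reduced by more than half and red fluorescence within 50% of control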
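Assay system – RFP-PRO-GFP reporter HT1080 cells · Compound dosing – single dose of 20 µM compound, 1% DMSO final · Incubation – overnight compound exposure at 37 °C · Measure – GFP/RFP fluorescence ratio · Benchmarks – DMSO wells and RFP-L50D-GFP cells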
MsrA act confirm = confirmation of bovine methionine sulfoxide reductase A activators; shares compounds with bovine MsrA act; purified bovine MsrA, absorbance read-out; activation, % at 10.6 µM; 12% of 1,000 active; in the data active means activation above about 4%;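 further: enzyme coupled to thioredoxin and thioredoxin reductase with NADPH; 0% = vehicle wells and 100% = reference activator wells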
MT1-MMP act val = blocks activation of human MT1-MMP in validation testing; shares compounds with MT1-MMP act inh; HT1080 RFP-PRO-GFP cells, GFP and RFP fluorescence ratio, overnight; inhibition, % at 20 µM; 10% of 200 active; AID 652235;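 active means inhibition of at least 50% in the primary cell screen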
MsrA inh confirm = bovine MsrA inhibition, confirmed | inhibition, % at 15.5 µM | AID 651822 | shares compounds with MsrA inh | purified bovine MsrA, absorbance read-out | 41% of 2,300 active;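 further: coupled to thioredoxin reductase with NADPH and selenocystamine and DMSO as substrate; 0% = vehicle only and 100% = full effect of reference inhibitor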
* marks the source's active call; other numbers are inactive results. Unless noted, no stated cut-off is given here; in the data, active means inhibition above about 4.5%; inactive means the rest.

Screening Cc1ccc(SCc2cc(-c3ccc(Cl)cc3)no2)cc1 returned MsrA inh 0, bovine MsrA act -2, SKN-1 inh 20, p-CIP stab down -2 and MT1-MMP act inh 3.
Screening Cc1ccsc1/C=N/n1c(-c2ccco2)n[nH]c1=S returned MsrA inh 2, bovine MsrA act 11*, SKN-1 inh -5, p-CIP stab down -6, MT1-MMP act inh -7 and MsrA act confirm -1.
CN(CCCC(=O)Nc1ccncc1)S(=O)(=O)c1ccc(Cl)cc1 was read as MsrA inh -1, bovine MsrA act 7.9*, SKN-1 inh 2, p-CIP stab down -23, MT1-MMP act inh 0 and MsrA act confirm 2.
Screening O=[N+]([O-])c1ccc(-[n+]2nc(-c3ccccc3)nn2-c2ccccc2)cc1 returned MsrA inh 26*, bovine MsrA act 7.8*, SKN-1 inh 8, p-CIP stab down -2, MT1-MMP act inh 13, MsrA act confirm 4.8* and MsrA inh confirm 25*.
`O=C(O)C(Oc1ccc2c(c1)oc(=O)c1ccccc12)c1ccccc1` (stereo not drawn) gave MsrA inh 4, bovine MsrA act 3, SKN-1 inh -5, p-CIP stab down -2 and MT1-MMP act inh 1.
`Cc1cn2c(=O)c3ncn(C4OC(CO)C(O)C4O)c3n(C)c2n1` (stereo not drawn) gave MsrA inh -1.
Screening C=CCc1cc(/C=C2/NC(=S)NC2=O)cc(OC)c1O returned MsrA inh 2, bovine MsrA act -10, SKN-1 inh 5, p-CIP stab down -49 and MT1-MMP act inh -34.
For CCOc1ccc(N2CC(=O)SC2=S)cc1 the results were MsrA inh -1, bovine MsrA act -1, SKN-1 inh 13, p-CIP stab down -9, MT1-MMP act inh 37* and MT1-MMP act val 2.
For CC(C)(C)c1ccc(NC(=O)COC(=O)c2ccc([N+](=O)[O-])s2)cc1 the results were MsrA inh 0, bovine MsrA act 10*, SKN-1 inh 25, p-CIP stab down -3, MT1-MMP act inh 1 and MsrA act confirm 4.3*.
`CC1OC2CC(=O)OC2C2=C1C(=O)c1c(O)cccc1C2=O` (stereo not drawn) gave MsrA inh 8.5*, bovine MsrA act 17*, SKN-1 inh -3, MT1-MMP act inh -178, MsrA act confirm 11* and MsrA inh confirm 6.8*.
For C[n+]1c(-c2ccccc2)cc2c(=Cc3ccc([N+](=O)[O-])cc3)c3ccccc3n21 the results were MsrA inh 11*, bovine MsrA act 20*, SKN-1 inh -7, MT1-MMP act inh 2, MsrA act confirm 17* and MsrA inh confirm 0.
`FC(F)Oc1ccc(NC(=S)NCc2ccccc2)cc1` gave MsrA inh -1, bovine MsrA act -5, SKN-1 inh -10, p-CIP stab down -4 and MT1-MMP act inh 6.
`Cc1ccc(NS(=O)(=O)c2ccc3c(c2)C(=O)c2ccccc2C3=O)c(C)c1` gave MsrA inh 10*, bovine MsrA act 12*, SKN-1 inh 1, p-CIP stab down 4, MT1-MMP act inh 7, MsrA act confirm 5.8* and MsrA inh confirm 32*.
Screening Oc1c(Br)cc(/C=N/Nc2ccc(Cl)nn2)cc1Br returned MsrA inh 5.9*, bovine MsrA act -6, SKN-1 inh -8, p-CIP stab down -10, MT1-MMP act inh 6 and MsrA inh confirm 3.
`CC1CCCN(C(=O)COC(=O)/C=C/c2ccc(C(F)(F)F)cc2)C1` (stereo not drawn) gave MsrA inh 0, bovine MsrA act 8.7*, SKN-1 inh -2, MT1-MMP act inh -1 and MsrA act confirm -1.
Screening CC1(C)CCCN(C(=O)c2ccc3c(c2NCCO)C(=O)c2ccccc2C3=O)C1 returned MsrA inh 1, bovine MsrA act 0, SKN-1 inh 35, p-CIP stab down -3, MT1-MMP act inh 40* and MT1-MMP act val 32.
For Cc1cnc(C(=O)OCC(=O)Nc2cccc(C)c2C)cn1 the results were MsrA inh 0, bovine MsrA act -6, SKN-1 inh -8 and MT1-MMP act inh 0.
For Nc1[nH]c(C(=O)c2ccc(Br)cc2)c(-c2ccccc2Cl)c1C(=O)NCCc1c[nH]c2ccccc12 the results were MsrA inh 2.
Screening CCn1c(/C=C/Nc2ccccc2)[n+](CC)c2cc(Cl)c(Cl)cc21 returned MsrA inh 0, bovine MsrA act -4, SKN-1 inh 7, p-CIP stab down 11 and MT1-MMP act inh -3.
For O=S(=O)(Nc1cc(Sc2ncn[nH]2)c(O)c2ccccc12)c1ccccc1 the results were MsrA inh 63*, bovine MsrA act 14*, SKN-1 inh 10, p-CIP stab down 33, MT1-MMP act inh -54, MsrA act confirm 1 and MsrA inh confirm 0.
`O=C(Nc1ccccc1F)C1CCCN1S(=O)(=O)c1cccc2nsnc12` (stereo not drawn) gave MsrA inh 0, bovine MsrA act -4, SKN-1 inh 13, p-CIP stab down -1 and MT1-MMP act inh 3.
`CNc1cncc(-c2cccc(C(C)=O)c2)n1` gave MsrA inh 4, bovine MsrA act -3, SKN-1 inh 4 and MT1-MMP act inh -6.
O=C(OCc1nnc(-c2ccccc2)o1)c1ccc([N+](=O)[O-])s1 was read as MsrA inh 9.3*, bovine MsrA act 18*, SKN-1 inh -6, MT1-MMP act inh 6, MsrA act confirm 24* and MsrA inh confirm 7.2*.
Screening O=C(O)c1cccc(Nc2nc(C(F)(F)F)nc3ccccc23)c1 returned MsrA inh 4.7*, bovine MsrA act -7, SKN-1 inh 7, p-CIP stab down 6, MT1-MMP act inh -1 and MsrA inh confirm 2.
For c1ccc(-c2ccc3ccccc3n2)cc1 the results were MsrA inh 0, bovine MsrA act -5, SKN-1 inh 24 and MT1-MMP act inh 1.
For Nc1ccc(N2CCN(C(=O)c3cccs3)CC2)cc1 the results were MsrA inh 0, bovine MsrA act 2, SKN-1 inh 48*, p-CIP stab down -8, MT1-MMP act inh 33* and MT1-MMP act val 1.
Screening COC(=O)Cc1nnn2c1[C@@H](C)[C@@H](c1ccccc1Br)O[C@@H](C)C2 returned MsrA inh -1.
For CC(/C=N/N1CCN(c2ccccc2)CC1)=C\c1ccccc1 the results were bovine MsrA act -2, SKN-1 inh 4, p-CIP stab down -4 and MT1-MMP act inh -1.
Screening CCOC(=O)c1cnc(Nc2nc3ccccc3o2)nc1C returned MsrA inh 1, bovine MsrA act -1, SKN-1 inh 6, p-CIP stab down 3 and MT1-MMP act inh 6.
